Assay outcomes: PubChem BioAssay, several laboratories
TRPC6 inh: blocks the mouse TRPC6 cation channel; Q61143; HEK293-TRPC6, membrane potential dye, ACh-evoked depolarization; active compounds read low; B-score at 10 µM; 310,000 tested, 1.1% active;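 active means B-score under library mean minus 3 SD, initial fluorescence not abnormally high, positive integrated signal ratio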;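 further: B-score derived from integrated fluorescence ratio over the kinetic read; more negative B-score means stronger inhibition of depolarization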
Target sequence (Q61143 whole entry, looked up): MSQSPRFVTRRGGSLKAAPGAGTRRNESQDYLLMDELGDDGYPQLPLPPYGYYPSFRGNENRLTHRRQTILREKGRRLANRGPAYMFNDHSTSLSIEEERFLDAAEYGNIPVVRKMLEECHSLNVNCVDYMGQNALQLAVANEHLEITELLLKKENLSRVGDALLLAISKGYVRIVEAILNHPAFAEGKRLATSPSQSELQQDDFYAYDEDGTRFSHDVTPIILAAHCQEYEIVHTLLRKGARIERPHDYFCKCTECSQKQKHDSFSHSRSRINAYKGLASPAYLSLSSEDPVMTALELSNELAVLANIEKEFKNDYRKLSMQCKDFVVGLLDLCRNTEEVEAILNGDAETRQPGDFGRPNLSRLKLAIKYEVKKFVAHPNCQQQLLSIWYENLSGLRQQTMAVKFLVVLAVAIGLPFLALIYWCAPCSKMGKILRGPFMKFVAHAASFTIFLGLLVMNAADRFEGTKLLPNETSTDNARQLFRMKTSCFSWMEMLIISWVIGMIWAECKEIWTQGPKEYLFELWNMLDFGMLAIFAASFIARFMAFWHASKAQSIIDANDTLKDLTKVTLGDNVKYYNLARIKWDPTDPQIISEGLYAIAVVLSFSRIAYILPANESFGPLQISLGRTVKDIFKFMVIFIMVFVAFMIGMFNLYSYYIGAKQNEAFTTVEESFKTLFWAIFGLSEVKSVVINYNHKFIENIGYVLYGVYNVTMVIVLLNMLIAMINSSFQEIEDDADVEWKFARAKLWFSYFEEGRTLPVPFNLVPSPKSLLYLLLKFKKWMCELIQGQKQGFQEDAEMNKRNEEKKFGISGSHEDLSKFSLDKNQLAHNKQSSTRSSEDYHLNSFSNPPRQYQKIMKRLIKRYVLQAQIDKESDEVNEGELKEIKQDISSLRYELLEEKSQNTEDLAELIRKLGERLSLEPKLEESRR
TRPC4 inh: TRPC4 (mouse) channel inhibition; Q9QUQ5; HEK293 TRPC4beta/mu-opioid, DAMGO-evoked Fluo4 calcium flux; active compounds read low; B-score at 10 µM; 300,000 tested, 0.39% active; AID 2247;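 active means B-score over 3 SD under the library average, no early fluorescence shift, positive overall ratio signal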
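Test system – stable TRPC4beta/mu-opioid receptor HEK293 cells · Probe or stimulus – DAMGO, a submaximal dose followed by a maximal one · Dosing – one concentration per compound · Signal – Fluo4 calcium fluorescence by kinetic imaging, 5 s 1 Hz baseline · Evaluation – per-well B score of integrated baseline-normalized Fluo4 ratio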
TRPC4 potent: allosterically enhances the mouse TRPC4 cation channel | Q9QUQ5 | HEK293 TRPC4beta/mu-opioid, DAMGO EC20, Fluo-4 Ca2+ flux; active compounds read high | B-score at 10 µM | 310,000 tested, 0.42% active;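 active means B-score of calcium response area above 5 SD of library B-scores, with initial fluorescence ratio within 5 SD of library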;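 further: B-score of integrated fluorescence ratio over time as area under calcium response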
TRPC4 act: activators of mouse TRPC4 channel | Q9QUQ5 | HEK293 TRPC4beta/mu-opioid, Fluo4 calcium fluorescence; active compounds read high | B-score at 10 µM | 310,000 tested, 0.49% active | AID 2237;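 active means B-score above 5 SD of library B-scores, and initial fluorescence ratio not above library mean plus 5 SD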;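 further: positive B-score marks a calcium rise read as TRPC4 activation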
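Assay system: HEK293 cells stably co-expressing mouse TRPC4beta and mu-opioid receptor / Timing: Fluo4 dye loading 45 min at room temperature, 110 s recording / Signal: Fluo4 calcium-sensitive dye fluorescence, kinetic, 1 Hz baseline / Read-out: integrated baseline-normalised fluorescence ratio, converted to per-well B score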
CR mimetic SO: lowers age-related superoxide in aged yeast cells | superoxide response (% of plate mean), % at 10 µM | S. cerevisiae aged cells, superoxide DHE fluorescence; active compounds read low | 330,000 tested, 0.18% active;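 active means superoxide response under a set limit, about three screen SD below normal, cut at about 65% in these data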;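 further: yeast aged for seven days with compound at 30 °C before DHE staining; 100% = average MFI of all compound-treated wells on the plate with controls excluded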
TRPC6 act: mouse TRPC6 channel activation; HEK293-TRPC6 membrane potential dye fluorescence; active compounds read high; B-score at 10 µM; 310,000 tested, 0.13% active;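 active means B-score of the integrated fluorescence ratio above library mean plus 3 SD, and starting fluorescence ratio within library mean plus 5 SD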;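 further: higher score means more depolarization so channel activation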
TRPC4 sel inh 2: second check of whether TRPC6 inhibitors also affect mouse TRPC4; shares compounds with TRPC6 inh; HEK293 TRPC4/MOR, membrane potential dye fluorescence; channel activated by saturating DAMGO dose; inhibition, % at 10 µM; 920 tested, 42% active; AID 2776;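 active means compounds whose fluorescence signal differed from control wells by over 3 SD, either direction, in both duplicate plates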
TRPC4 spec: mouse TRPC4 off-target activity of TRPC6 inhibitors; shares compounds with TRPC6 inh; HEK293 TRPC4/mu-opioid, membrane potential fluorescence; activity change, negative = inhibition, % at 10 µM; 920 tested, 61% active; AID 2777;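 active means rise or fall in signal beyond 3 SD of buffer-only wells in both replicate plates, either sign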;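 further: integrated kinetic ratio of fluorescence range over baseline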
HEK293 MPD ctr 2-1: second counter-screen for TRPC6 inhibitors: parental HEK293 cells; parental HEK293 membrane potential dye fluorescence; maximal acetylcholine challenge after compound addition; 920 tested, 31% active; AID 2779; shares compounds with TRPC6 inh; signal change vs control, % at 10 µM;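 active means membrane potential signal moving either way by over 3 SD of the maximum-effect control, in both duplicate plates, meaning non-specific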
HEK293 MPD ctr-1: checks TRPC6 inhibitor effects in parental HEK293 cells | shares compounds with TRPC6 inh | parental HEK293 membrane potential dye fluorescence | membrane potential signal change, % at 10 µM | 920 tested, 60% active | AID 2780;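 active means membrane potential signal shifting up or down by more than 3 SD of buffer-only wells, on both duplicate plates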
HEK293 MPD ctr-2: parental HEK293 nonspecific activity of TRPC6 modulators; shares compounds with TRPC6 inh; membrane potential dye fluorescence; membrane potential signal change, % at 10 µM; 2,400 tested, 51% active; AID 488924;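 active means membrane potential signal moves up or down beyond 5 SD from buffer-only wells, on both duplicate plates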
HEK293 MPD ctr 2-2: second counter-screen for TRPC6 modulators: effect in parental HEK293 cells; shares compounds with TRPC6 inh; membrane potential dye fluorescence; after compound, maximal acetylcholine stimulation; inhibition, % at 10 µM; 2,400 tested, 14% active;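 active means membrane potential signal drops by more than 5 SD from the mean control signal, in both duplicate plates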;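 further: plate controls were acetylcholine ECmax control wells for no effect and buffer only wells for full effect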
TRPC4 ctr mod: selectivity of TRPC6 modulators against mouse TRPC4 | shares compounds with TRPC6 inh | HEK293 TRPC4/mu-opioid, membrane potential fluorescence | percent change from control (negative = decrease, positive = increase), % at 10 µM | 2,400 tested, 69% active;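 active means membrane potential signal moved up or down beyond 5 SD of buffer control wells, in both duplicate plates, actives on both sides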;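 further: plate controls were assay buffer wells for no effect and DAMGO maximal-effect wells for full effect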
TRPC4 ctr inh 2: mouse TRPC4 off-target activity of TRPC6 modulators, second screen; HEK293 TRPC4/mu-opioid, membrane potential dye fluorescence; stimulated with maximal-effect DAMGO; shares compounds with TRPC6 inh; AID 488928; inhibition, % at 10 µM; 2,400 tested, 55% active;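 active means drop in membrane potential signal beyond 5 SD of the control wells in both duplicate plates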;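 further: TRPC4 counter screen for TRPC6 hits run under conditions tuned for TRPC6 not TRPC4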
TRPC6 inh conf: confirmation of mouse TRPC6 inhibitors | shares compounds with TRPC6 inh | HEK293-TRPC6, membrane potential dye, ACh-evoked depolarization | inhibition, % at 10 µM | 3,300 tested, 43% active | AID 488960;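 active means fluorescence ratio falls more than 5 SD below the full-stimulation control mean, in both duplicate runs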;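 further: integrated fluorescence ratio of peak minus minimum over baseline after agonist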
TRPC6 act conf: confirmation of mouse TRPC6 activators; shares compounds with TRPC6 inh; HEK293-TRPC6 membrane potential dye fluorescence, FDSS; activation, % at 10 µM; 2,800 tested, 11% active; AID 488961;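 active means ratio signal rise beyond 5 SD above unstimulated control wells' mean, seen in both duplicate runs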;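 further: plate controls were buffer EC0 wells for no effect and acetylcholine ECmax response for full effect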
* hit, by the source's call; i = inactive; . = no result given; + = active, no number. In the library only some 2.3% were active in any assay of this set; here they are far more common.

SMILES	TRPC6 inh	TRPC4 inh	TRPC4 potent	TRPC4 act	CR mimetic SO	TRPC6 act	HEK293 MPD ctr-2	HEK293 MPD ctr 2-2	TRPC4 ctr mod	TRPC4 ctr inh 2	TRPC6 inh conf	TRPC6 act conf	others
COc1ccc2c(C)cc(SCC#N)nc2c1	i	i	i	i	96	i	.	.	.	.	.	.
O=C(COc1c(F)c(F)cc(F)c1F)NC(=O)NC1CCCC1	i	i	i	i	87	i	.	.	.	.	.	.
Oc1ccccc1Nc1nc(NCc2ccco2)c2ccccc2n1	-8.5*	-6*	i	i	103	i	.	.	.	.	i	i	TRPC4 sel inh 2=74%*;TRPC4 spec=i;HEK293 MPD ctr 2-1=i;HEK293 MPD ctr-1=i
O=C(Nc1ccccn1)c1ccc(Cl)c(S(=O)(=O)N2CCCCCC2)c1	i	i	i	i	103	i	.	.	.	.	.	.
O=C(NCc1ccccc1)C1=C[C@H](c2csc3ccccc23)C[C@H](OCc2ccc(CO)cc2)O1	i	i	i	i	100	i	.	.	.	.	.	.
Nc1c(C(=O)c2ccccc2)sc2nsc(SCCN3CCCC3)c12	i	i	i	86*	96	65*	+	i	272%*	36%*	i	513%*
CN(C)c1ccc(N=C/C=C2\N(C)c3ccccc3C2(C)C)cc1	-6.6*	i	i	i	104	i	i	i	-16%*	53%*	58%*	i
CCOC(=O)c1c(N=CN(C)C)c2cc([N+](=O)[O-])cnc2n1C	-5.7*	i	i	i	88	i	-146%*	i	-23%*	44%*	54%*	i
O=C(CNC(=O)c1ccc(S(=O)(=O)N2CCCC2)cc1)N/N=C/c1ccc(F)cc1	i	i	i	i	71	i	.	.	.	.	.	.
CC(C)(C)NCc1cc(Br)ccc1OCc1cccs1	-11*	i	i	i	108	i	.	.	.	.	99%*	.	TRPC4 sel inh 2=39%*;TRPC4 spec=64%*;HEK293 MPD ctr 2-1=i;HEK293 MPD ctr-1=36%*
CCC(C)NC(=O)CCC(=O)Nc1ccc2nc(N3CCOCC3)cc(C)c2c1 (stereo not given)	-5.5*	i	i	i	104	i	-260%*	i	-44%*	38%*	40%*	i
Cc1ccc2c(nc3s/c(=C\c4ccc(-c5ccccc5C(=O)O)o4)c(=O)n32)c1C	i	-8*	i	189*	99	78*	+	i	408%*	i	i	592%*
CCC(C)c1ccccc1OCCCNC1CCCC1 (stereo not given)	-5*	i	i	i	95	i	232%*	i	58%*	58%*	44%*	.
CC(C)C[C@H](NC(=O)c1[nH]cnc1C(=O)N[C@@H](C)C(=O)OCc1ccccc1)C(=O)OC(C)(C)C	-5.8*	i	i	i	82	i	i	i	i	i	i	i
CC(C)(C)NCc1ccccc1OCc1cccs1	-9.8*	-7*	i	i	98	i	.	.	.	.	89%*	.	TRPC4 sel inh 2=31%*;TRPC4 spec=38%*;HEK293 MPD ctr 2-1=-20%*;HEK293 MPD ctr-1=21%*
O=C(COc1ccc(Cl)cc1)Nc1cc(S(=O)(=O)N2CCCCC2)ccc1N1CCCCC1	i	i	i	i	95	i	.	.	.	.	.	.
O=C(OCC(=O)N1CCN(C(=O)c2ccco2)CC1)c1cc(-c2ccc(Cl)c(Cl)c2Cl)nc2ccccc12	i	i	i	i	107	i	.	.	.	.	.	.
N#Cc1c2ccc(OCC(=O)NCc3ccco3)cc2n2ccccc12	i	i	i	i	115	i	.	.	.	.	.	.
CC(C)C(Sc1nc(-c2ccccc2)cc(-c2ccccc2)c1C#N)C(=O)O (stereo not given)	i	i	i	i	103	13*	355%*	i	66%*	i	i	126%*
O=C(N/N=C/c1cccnc1)c1ccccc1OCc1ccc(Br)cc1	i	i	i	i	90	i	.	.	.	.	.	.
Cn1c2c(c(=O)n(C)c1=O)C(C(F)(F)F)(C(F)(F)F)N=C(c1ccccc1Cl)N2	i	i	i	i	106	i	.	.	.	.	.	.
CCOC(=O)c1ccccc1NC(=O)COC(=O)CC1CCCCC1	i	i	i	i	95	i	.	.	.	.	.	.
CN(C(=O)c1nn(C)c2c1CS(=O)(=O)c1ccccc1-2)c1cccc(Cl)c1	-5.6*	i	i	i	104	i	98%*	i	21%*	i	50%*	.
CCN(CC)CCN1C(=O)c2cccc3cc(N)cc(c23)C1=O	-5.5*	i	i	i	93	i	531%*	i	-32%*	61%*	48%*	i
O=C(NC1CCCCC1)N1CCCC(c2nc(-c3cccs3)no2)C1 (stereo not given)	i	i	i	i	97	i	.	.	.	.	.	.
FC(F)Sc1ccc(-n2cc(-c3ccc(Cl)cc3)[n+]3c2CCC3)cc1	-7*	i	i	i	89	i	.	.	.	.	53%*	i	TRPC4 sel inh 2=i;TRPC4 spec=-14%*;HEK293 MPD ctr 2-1=-40%*;HEK293 MPD ctr-1=-216%*
